# Experiments:
# [1] = Hydrolytic stability of the compound assessed as beta-lactum ring opening rate at pH 10 at 35 degC by UV method; type: physicochemical; settings: buffer
# Outline: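 Pseudo-first-order rate constants for β-lactam ring opening, measured by UV at pH 10.0 and 35 °C and reported as k_obsd (s−1).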
# [2] = system: Klebsiella pneumoniae; assay: Antibacterial activity against Klebsiella pneumoniae X26 assessed as growth inhibition; type: functional
# [3] = system: Klebsiella aerogenes; assay: Antibacterial activity against Enterobacter aerogenes X68 assessed as growth inhibition; type: functional
# [4] = Antibacterial activity against Salmonella heidelberg X514 assessed as growth inhibition; type: functional, Salmonella enterica subsp. enterica serovar Heidelberg; settings: Salmonella enterica
# [5] = system: Shigella sp.; assay: Antibacterial activity against Shigella sp. N9 assessed as growth inhibition; type: functional
# [6] = system: Escherichia coli; assay: Antibacterial activity against Escherichia coli N10 assessed as growth inhibition; type: functional
SMILES,k obsd [1] [s⁻¹],MIC [2] [µg/mL],MIC [3] [µg/mL],MIC [4] [µg/mL],MIC [5] [µg/mL],MIC [6] [µg/mL]
O=C(COc1ccccc1)N[C@@H]1C(=O)N2C(C(=O)O)=C(Cl)CS[C@H]12,0.000183,–,–,–,–,–
N[C@@H](C(=O)N[C@@H]1C(=O)N2C(C(=O)O)=C(Cl)CS[C@H]12)c1ccccc1 [CEFACLOR ANHYDROUS],0.000287,–,–,–,–,–
CC(=O)OCC1=C(C(=O)O)N2C(=O)[C@@H](NC(=O)Cc3cccs3)[C@H]2SC1 [CEPHALOTHIN],9.7e-05,1,3,1,14,15

# The next lines start with the values.
k obsd [1] [s⁻¹],MIC [2] [µg/mL],MIC [3] [µg/mL],MIC [4] [µg/mL],MIC [5] [µg/mL],MIC [6] [µg/mL],SMILES
0.000131,0.8,0.9,0.9,17.5,21.2,O=C(Cc1cccs1)N[C@@H]1C(=O)N2C(C(=O)O)=C(Cl)CS[C@H]12
1.07e-05,10,30,29,120,116,CC1=C(C(=O)O)N2C(=O)[C@@H](NC(=O)Cc3cccs3)[C@H]2SC1
